The test system of one data set is M.tb H37Rv. The following applies: cited from earlier work.
A further data set has as its system B. subtilis (ATCC 6051). In words: Antibacterial zone of inhibition. The data set is classed as cell-based, Bacillus subtilis. The following applies: 100 μg mL^−1; for zone of inhibition at 100 µg/mL: Bacillus subtilis, ATCC6051, read-out: Zone of inhibition in mm, B. subtilis (ATCC 6051), Gram positive; for Zone of inhibition in mm, B. subtilis (ATCC 6051): Gram positive. Summed up: (§1)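 Sterilised nutrient agar, […], was seeded with 18–24 h bacterial subcultures, mixed and poured into Petri dishes. Once the agar set, 6 mm wells were cut with a sterile cork borer and filled with test compound dissolved in DMSO at 100 μg mL−1. Plates were incubated at 37 °C for 24–48 h, and inhibition zones around each well were measured in mm. Ciprofloxacin was the reference standard.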

The test system of the next data set is S. aureus (ATCC 23235). The data set is described as follows: Antibacterial zone of inhibition. The data set is classed as cell-based. As to conditions: Staphylococcus aureus, ATCC23235, read-out: Zone of inhibition in mm, S. aureus (ATCC 23235). Summed up:
as §1

The subject of another data set is E. coli (ATCC 25922). In words: Antibacterial zone of inhibition. The data set is classed as cell-based. As to conditions: Escherichia coli, ATCC25922, read-out: Zone of inhibition in mm, E. coli (ATCC 25922). In short, it runs like this: as §1
Data set [1] concerns M. tuberculosis H37Rv strain (ATCC 27294). In words: Antitubercular activity, microplate Alamar Blue assay. The data set is classed as cell-based. As to conditions: Mycobacterium tuberculosis, ATCC27294|H37RV, read-out: MIC μM.
Data set [2] concerns P. aeruginosa (ATCC 27853). In words: Antibacterial zone of inhibition. Format: cell-based. As to conditions: Pseudomonas aeruginosa, ATCC27853, read-out: Zone of inhibition in mm, P. aeruginosa (ATCC 27853). Summed up:
as §1

The subject of data set [3] is dormant M. tuberculosis H37Ra. The following applies: cited from earlier work.
Data set [4] deals with Mycobacterium tuberculosis. As to conditions: cited from earlier work.

≈ marks a conversion by molar mass, not a printed value. Like-named read-outs stand apart in the source and are kept apart here.

Take `CCOC(=O)c1sc(N/N=C(\C)c2ccccn2)nc1C` [(E)-ethyl 4-methyl-(2-(1-(pyridin-2-yl)ethylidene)hydrazinyl)thiazole-5-carboxylate]: in the data set with M.tb H37Rv (M.tb H37Rv), the MIC – broadly, the least concentration at which growth counts as inhibited – is 12.5 µM.
For `CCOC(=O)c1sc(N/N=C/c2c(-c3ccc(F)cc3)nc3ncccn23)nc1C` [Compound K3, Ethyl(E)-2-(2-((2-(4-fluorophenyl)imidazo[1,2-a]pyrimidin-3-yl)methylene)hydrazineyl)-4-methylthiazole-5-carboxylate], the zone of inhibition (usually the extent of the growth-free halo in a diffusion test) at 100 µg/mL came to 13 mm in the data set on B. subtilis (ATCC 6051), 17 mm in the data set with S. aureus (ATCC 23235), 20 mm with E. coli (ATCC 25922) and 11 mm in data set [2]. The “Cytotoxicity in VERO cells” value with VERO cell lines is recorded as “non-toxic profiles”. Besides, in [1], the MIC came to 3.77 µM (≈ 1.6 µg/mL).
Regarding `CCOC(=O)c1nc(-c2ccc(C#N)cc2)sc1C1CCCCC1` [ethyl 2-(4-cyanophenyl)-5-cyclohexylthiazole-4-carboxylate], in data set [3], the “inhibition against dormant M. tuberculosis H37Ra” value is recorded as 91%. In addition, the MIC in the data set on M.tb H37Rv (H37Rv strain) was 2.1 µg/mL.
As to `CCOC(=O)c1sc(N/N=C/c2c(-c3ccc(OC)cc3)nc3ncccn23)nc1C` [Compound K2, Ethyl(E)-2-(2-((2-(4-methoxyphenyl)imidazo[1,2-a]pyrimidin-3-yl)methylene)hydrazineyl)-4-methylthiazole-5-carboxylate], the zone of inhibition at 100 µg/mL in the data set with B. subtilis (ATCC 6051) is 15 to 20 mm; in the data set on S. aureus (ATCC 23235), 15 mm; in the data set on E. coli (ATCC 25922) it was 18 mm; in [2] it was 18 mm. The “Zone of inhibition in mm, B. subtilis (ATCC 6051)” value (from here on “Zone of inhibition in mm”) with B. subtilis (ATCC 6051) turned out to be 15 mm. The “Cytotoxicity in VERO cells” value in the data set with VERO cell lines is “non-toxic profiles”. In addition, the MIC in [1] stood at 3.66 µM (≈ 1.6 µg/mL).
Take `O=[N+]([O-])c1ccc(-c2csc(N/N=C/C=C(\Cl)c3ccc(Cl)cc3)n2)cc1` [2-((E)-2-((Z)-3-chloro-3-(4-chlorophenyl)allylidene)hydrazinyl)-4-(4-nitrophenyl)thiazole]: the MIC in data set [4] ((E)-2-(2-allylidenehydrazinyl)thiazole derivatives) is 6.5 µg/mL.
As to `Cc1csc(C(C)(O)c2nnc(Nc3cccc(Br)n3)s2)n1` (stereo not drawn) [1-(5-((6-bromopyridin-2-yl)amino)-1,3,4-thiadiazol-2-yl)-1-(4-methylthiazol-2-yl)ethanol], in data set [4] (thiazole-thiadiazole hybrids), the minimum inhibitory concentration (MIC) was 1 µM.
Consider `CCOC(=O)c1sc(N/N=C/c2ccccc2O)nc1C` [(E)-ethyl 2-(2-(2-hydroxybenzylidene)hydrazinyl-4-methylthiazole-5-carboxylate], for which the MIC in the data set with M.tb H37Rv (M.tb H37Rv) was 25 µM.
Consider `CCOC(=O)c1sc(N/N=C/c2c(-c3ccc(Cl)cc3)nc3ncccn23)nc1C` [Compound K4, Ethyl(E)-2-(2-((2-(4-chlorophenyl)imidazo[1,2-a]pyrimidin-3-yl)methylene)hydrazineyl)-4-methylthiazole-5-carboxylate], for which the zone of inhibition at 100 µg/mL came to 14 mm in the data set on B. subtilis (ATCC 6051), 13 mm in the data set on S. aureus (ATCC 23235), 20 mm with E. coli (ATCC 25922) and 11 mm in data set [2]. Besides, the minimum inhibitory concentration (MIC) in data set [1] amounted to 14.2 µM (≈ 6.26 µg/mL).
As for `CC(=O)c1sc(N/N=C/c2c(-c3ccc(Cl)cc3)nc3ncccn23)nc1C` [Compound K18, (E)-1-(2-(2-((2-(4-chlorophenyl)imidazo[1,2-a]pyrimidin-3-yl)methylene)hydrazineyl)-4-methylthiazol-5-yl)ethan-1-one], the zone of inhibition at 100 µg/mL in the data set with B. subtilis (ATCC 6051) is 15 to 20 mm; with S. aureus (ATCC 23235) it was 18 mm; in the data set with E. coli (ATCC 25922), 15 mm; in [2], 12 mm. Moreover, the “Zone of inhibition in mm” value in the data set with B. subtilis (ATCC 6051) came to 15 mm. In addition, the MIC in data set [1] is 30.5 µM (≈ 12.5 µg/mL).
Consider `CC(=O)c1sc(N/N=C/c2c(-c3ccc(C#N)cc3)nc3ncccn23)nc1C` [Compound K20, (E)-4-(3-((2-(5-acetyl-4-methylthiazol-2-yl)hydrazineylidene)methyl)imidazo[1,2-a]pyrimidin-2-yl)benzonitrile], for which the zone of inhibition at 100 µg/mL with B. subtilis (ATCC 6051) was 15 to 20 mm; in the data set with S. aureus (ATCC 23235), 17 mm; with E. coli (ATCC 25922) it was 14 mm; in [2], 12 mm. The “Zone of inhibition in mm” value in the data set with B. subtilis (ATCC 6051) came out at 15 mm. The MIC in data set [1] is 15.6 µM (≈ 6.25 µg/mL).

The record behind these values is publication PMC12415690 (RSC Advances, 2025).
